In ChEMBL document CHEMBL1140462, “Convenient synthesis of indeno[1,2-c]isoquinolines as constrained forms of 3-arylisoquinolines and docking study of a topoisomerase I inhibitor into DNA-topoisomerase I complex” (Bioorg Med Chem Lett, 2007):
Calls of active or inactive are those of the source. The rule behind the calls is not given here.

Assays:
HCT-15 = assay: Cytotoxicity against human HCT15 cells by SRB assay; type: functional, cell-based
In short: (§1)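 Panel of four human tumour lines: A549 (lung), SKOV-3 (ovarian), SK-MEL-2 (melanoma) and HCT 15 (colon). Each was exposed to compound in vitro, and cytotoxicity was read out by sulforhodamine B (SRB) staining.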

[1] = Cytotoxicity against human OV3 cells by SRB assay; type: functional, cell-based; in short: as §1
SK-MEL-2 = assay: Cytotoxicity against human SK-MEL-2 cells by SRB assay; type: functional, cell-based; in short: as §1
A549 = assay: Cytotoxicity against human A549 cells by SRB assay; type: functional, cell-based; in short: as §1
[2] = target: T1, DNA topoisomerase 1 (Homo sapiens) (UniProt P11387); assay: Inhibition of topoisomerase 1 by supercoiled DNA unwinding method relative to camptothecin; type: functional
T1 sequence (whole entry): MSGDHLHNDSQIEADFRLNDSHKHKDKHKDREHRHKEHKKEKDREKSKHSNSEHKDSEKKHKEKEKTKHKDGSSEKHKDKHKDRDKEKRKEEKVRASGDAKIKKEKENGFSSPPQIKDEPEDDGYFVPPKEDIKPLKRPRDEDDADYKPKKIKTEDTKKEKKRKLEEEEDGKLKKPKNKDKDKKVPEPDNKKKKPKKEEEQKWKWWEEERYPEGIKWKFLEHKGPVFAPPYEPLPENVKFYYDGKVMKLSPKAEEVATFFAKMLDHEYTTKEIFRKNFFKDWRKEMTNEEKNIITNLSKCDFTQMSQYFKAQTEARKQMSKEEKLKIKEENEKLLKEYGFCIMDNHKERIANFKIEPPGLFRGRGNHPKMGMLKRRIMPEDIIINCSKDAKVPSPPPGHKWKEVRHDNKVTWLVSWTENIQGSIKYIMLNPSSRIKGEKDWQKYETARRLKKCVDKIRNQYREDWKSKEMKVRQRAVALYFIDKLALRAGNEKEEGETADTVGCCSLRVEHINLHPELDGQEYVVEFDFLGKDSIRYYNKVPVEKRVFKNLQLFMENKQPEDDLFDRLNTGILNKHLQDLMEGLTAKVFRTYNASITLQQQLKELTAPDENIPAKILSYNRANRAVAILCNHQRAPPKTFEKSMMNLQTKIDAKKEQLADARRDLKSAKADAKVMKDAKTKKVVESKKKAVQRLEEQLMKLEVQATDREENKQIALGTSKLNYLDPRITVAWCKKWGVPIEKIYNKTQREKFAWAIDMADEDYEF

Row | SMILES | IC50 (HCT-15) [µM] | IC50 [1] [µM] | IC50 (SK-MEL-2) [µM] | IC50 (A549) [µM] | Activity [2]
1 | COc1ccc(Cn2c3c(c4cc(C)ccc4c2=O)C(=O)c2ccccc2-3)cc1 | 171 | 102 | 158 | 155 | –
2 | Cc1ccc2c(=O)n(C)c3c(c2c1)Cc1ccccc1-3 | 20.1 | 261 | 80.3 | 130 | –
3 | CCCCCOC1c2ccccc2-c2c1c1cc(C)ccc1c(=O)n2C (stereo not drawn) | 22 | 13.3 | 26.5 | 16.2 | –
4 | CCCCOC1c2ccccc2-c2c1c1cc(C)ccc1c(=O)n2C (stereo not drawn) | 10.2 | 30.5 | 20.9 | 110 | –
5 | Cn1c2c(c3ccccc3c1=O)C(=O)c1ccccc1-2 | 30.6 | 81 | 90.2 | 23.5 | –
6 | Cn1c2c(c3ccccc3c1=O)Cc1ccccc1-2 | 20.5 | 30.6 | 130 | 30.1 | –
7 | CCOC1c2ccccc2-c2c1c1cc(C)ccc1c(=O)n2Cc1ccc(OC)cc1 (stereo not drawn) | 1.93 | 5.89 | 3.6 | 6.71 | –
8 | COC1c2ccccc2-c2c1c1cc(C)ccc1c(=O)n2C (stereo not drawn) | 20.9 | 60.1 | 70.3 | 130 | –
9 | CCCOC1c2ccccc2-c2c1c1cc(C)ccc1c(=O)n2C (stereo not drawn) | 10.9 | 70.7 | 80.3 | 40.6 | –
10 | CCCCOC1c2ccccc2-c2c1c1cc(C)ccc1c(=O)n2Cc1ccc(OC)cc1 (stereo not drawn) | 4.4 | 2.01 | 3.37 | 3.24 | –
11 | Cc1ccc2c(=O)n(C)c3c(c2c1)C(OCC(C)C)c1ccccc1-3 (stereo not drawn) | 27.4 | 38.4 | 10.5 | 28.2 | –
12 | COc1cccc2c1C(=O)c1c(O)c3c(c(O)c1C2=O)C[C@@](O)(C(=O)CO)C[C@@H]3O[C@H]1C[C@H](N)[C@H](O)[C@H](C)O1 (stereo in doubt) [DOXORUBICIN] | – | 1.17 | – | – | –
13 | CC[C@@]1(O)C(=O)OCc2c1cc1n(c2=O)Cc2cc3ccccc3nc2-1 [CAMPTOTHECIN] | 0.08 | 0.024 | 0.075 | 0.067 | Active
14 | COc1ccc(Cn2c3c(c4cc(C)ccc4c2=O)C(OC(C)C)c2ccccc2-3)cc1 (stereo not drawn) | 0.91 | 1.21 | 2.43 | 6.22 | Active
15 | COc1ccc(Cn2c3c(c4cc(C)ccc4c2=O)Cc2ccccc2-3)cc1 | 8.9 | 23.2 | 31.9 | 51 | –
16 | CCCOC1c2ccccc2-c2c1c1cc(C)ccc1c(=O)n2Cc1ccc(OC)cc1 (stereo not drawn) | 1.42 | 5.76 | 6.26 | 3.45 | Active
17 | COc1ccc(Cn2c3c(c4cc(C)ccc4c2=O)C(OCC(C)C)c2ccccc2-3)cc1 (stereo not drawn) | – | 1.63 | 2.07 | 1.87 | Active
18 | Cc1ccc2c(=O)n(C)c3c(c2c1)C(=O)c1ccccc1-3 | 14.3 | 16.3 | 17.1 | 20.1 | –
19 | CCOC1c2ccccc2-c2c1c1cc(C)ccc1c(=O)n2C (stereo not drawn) | 20.6 | 70.9 | 40.9 | 90 | –
20 | COc1ccc(Cn2c3c(c4cc(C)ccc4c2=O)C(OC)c2ccccc2-3)cc1 (stereo not drawn) | 1.11 | 1.36 | 15.2 | 10.2 | –
21 | CCCCCOC1c2ccccc2-c2c1c1cc(C)ccc1c(=O)n2Cc1ccc(OC)cc1 (stereo not drawn) | 5.59 | 5.7 | 11.2 | 11.2 | –
22 | COc1ccc(Cn2c3c(c4cc(C)ccc4c2=O)C(O)c2ccccc2-3)cc1 (stereo not drawn) | 20.2 | 71 | 181 | 100 | –
